Results reported in ChEMBL document CHEMBL1772977, “Synthesis and biological evaluation of novel 4-benzylpiperazine ligands for sigma-1 receptor imaging” (Bioorg Med Chem, 2011).

Tests used:
Liver [1] = assay: Biodistribution in ICR mouse liver at 1 uCi, iv after 120 mins postinjection; format: ADME, organism-based; conditions: in vivo, 2 h
How it was run: (§1)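 Female ICR mice (18–22 g, n = 5) received HPLC-purified radiotracer by tail vein (0.1 mL). They were killed by cervical fracture at the stated times. Blood and organs were removed, weighed and gamma-counted. Uptake expressed as percent injected dose per gram of tissue (%ID/g), given as mean with SD.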

Blood [2] = assay: Biodistribution in ICR mouse blood at 1 uCi, iv after 60 mins postinjection; format: ADME, organism-based; conditions: in vivo, 1 h; how it was run: as §1
Stomach [3] = assay: Biodistribution in ICR mouse stomach at 1 uCi, iv measured per organ after 30 mins postinjection; format: ADME, organism-based; conditions: in vivo, 0.5 h
Stomach [4] = assay: Biodistribution in ICR mouse stomach at 1 uCi, iv measured per organ after 120 mins postinjection; format: ADME, organism-based; conditions: in vivo, 2 h
Blood [5] = assay: Biodistribution in ICR mouse blood at 1 uCi, iv after 120 mins postinjection; format: ADME, organism-based; conditions: in vivo, 2 h; how it was run: as §1
Mus musculus [6] = assay: Biodistribution in ICR mouse small intestine at 1 uCi, iv after 120 mins postinjection; format: ADME, organism-based; conditions: in vivo, 2 h; how it was run: as §1
Kidney [7] = assay: Biodistribution in ICR mouse kidney at 1 uCi, iv after 120 mins postinjection; format: ADME, organism-based; conditions: in vivo, 2 h; how it was run: as §1
Thyroid gland [8] = assay: Biodistribution in ICR mouse thyroid at 1 uCi, iv after 15 mins postinjection; format: ADME, organism-based; conditions: in vivo, 0.25 h
How it was run: (§2)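 Female ICR mice (18–22 g, n = 5) received HPLC-purified radioiodinated tracer by tail vein (0.1 mL, 1 µCi). They were killed by cervical fracture at 15, 30, 60, 120 or 240 min post-injection. Blood and organs were removed, weighed and gamma-counted. Uptake is expressed as %ID/g, mean ± SD, n = 4–5.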

Liver [9] = assay: Biodistribution in ICR mouse liver at 1 uCi, iv after 60 mins postinjection; format: ADME, organism-based; conditions: in vivo, 1 h; how it was run: as §1
Kidney [10] = assay: Biodistribution in ICR mouse kidney at 1 uCi, iv after 30 mins postinjection; format: ADME, organism-based; conditions: in vivo, 0.5 h; how it was run: as §1
[11] = 1-Octanol-sodium phosphate buffer distribution coefficient, log D of the compound at pH 7.4; format: physicochemical
How it was run: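 Shake-flask partition of HPLC-purified radiotracer between 1-octanol and 0.05 mol/L sodium phosphate buffer pH 7.4, phases mutually pre-saturated (3 mL each). […] Octanol layer re-distributed until values were consistent. Triplicate, repeated three times.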

Muscle tissue [12] = assay: Biodistribution in ICR mouse muscle at 1 uCi, iv after 120 mins postinjection; format: ADME, organism-based; conditions: in vivo, 2 h; how it was run: as §1
Brain [13] = assay: Biodistribution in ICR mouse brain at 1 uCi, iv after 15 mins postinjection; format: ADME, organism-based; conditions: in vivo, 0.25 h; how it was run: as §1
Heart [14] = assay: Biodistribution in ICR mouse heart at 1 uCi, iv after 30 mins postinjection; format: ADME, organism-based; conditions: in vivo, 0.5 h; how it was run: as §1
Mus musculus [15] = assay: Biodistribution in ICR mouse small intestine at 1 uCi, iv after 240 mins postinjection; format: ADME, organism-based; conditions: in vivo, 4 h; how it was run: as §1
Brain [16] = assay: Biodistribution in ICR mouse brain at 1 uCi, iv after 120 mins postinjection; format: ADME, organism-based; conditions: in vivo, 2 h; how it was run: as §1
Thyroid gland [17] = assay: Biodistribution in ICR mouse thyroid at 1 uCi, iv after 30 mins postinjection; format: ADME, organism-based; conditions: in vivo, 0.5 h; how it was run: as §2
Spleen [18] = assay: Biodistribution in ICR mouse spleen at 1 uCi, iv after 30 mins postinjection; format: ADME, organism-based; conditions: in vivo, 0.5 h; how it was run: as §1
Lung [19] = assay: Biodistribution in ICR mouse lung at 1 uCi, iv after 30 mins postinjection; format: ADME, organism-based; conditions: in vivo, 0.5 h; how it was run: as §1
Kidney [20] = assay: Biodistribution in ICR mouse kidney at 1 uCi, iv after 240 mins postinjection; format: ADME, organism-based; conditions: in vivo, 4 h; how it was run: as §1
Blood [21] = assay: Biodistribution in ICR mouse blood at 1 uCi, iv after 30 mins postinjection; format: ADME, organism-based; conditions: in vivo, 0.5 h; how it was run: as §1
Brain [22] = assay: Biodistribution in ICR mouse brain at 1 uCi, iv after 30 mins postinjection; format: ADME, organism-based; conditions: in vivo, 0.5 h; how it was run: as §1
Lung [23] = assay: Biodistribution in ICR mouse lung at 1 uCi, iv after 60 mins postinjection; format: ADME, organism-based; conditions: in vivo, 1 h; how it was run: as §1
Spleen [24] = assay: Biodistribution in ICR mouse spleen at 1 uCi, iv after 15 mins postinjection; format: ADME, organism-based; conditions: in vivo, 0.25 h; how it was run: as §1
Muscle tissue [25] = assay: Biodistribution in ICR mouse muscle at 1 uCi, iv after 60 mins postinjection; format: ADME, organism-based; conditions: in vivo, 1 h; how it was run: as §1
Thyroid gland [26] = assay: Biodistribution in ICR mouse thyroid at 1 uCi, iv after 120 mins postinjection; format: ADME, organism-based; conditions: in vivo, 2 h; how it was run: as §2
Brain [27] = assay: Biodistribution in ICR mouse brain at 1 uCi, iv after 240 mins postinjection; format: ADME, organism-based; conditions: in vivo, 4 h; how it was run: as §1
Heart [28] = assay: Biodistribution in ICR mouse heart at 1 uCi, iv after 15 mins postinjection; format: ADME, organism-based; conditions: in vivo, 0.25 h; how it was run: as §1

## [125I]c1ccc(CN2CCN(Cc3ccc4c(c3)OCO4)CC2)cc1
Liver [1]
  Drug uptake: 5.08 % ID/g
Blood [2]
  Drug uptake: 0.81 % ID/g
Stomach [3]
  Drug uptake: 2.12 %ID
Stomach [4]
  Drug uptake: 2.54 %ID
Blood [5]
  Drug uptake: 0.77 % ID/g
Mus musculus [6]
  Drug uptake: 10.73 % ID/g
Kidney [7]
  Drug uptake: 7.82 % ID/g
Thyroid gland [8]
  Drug uptake: 6.55 % ID/g
Liver [9]
  Drug uptake: 5.68 % ID/g
Kidney [10]
  Drug uptake: 9.65 % ID/g
[11]
  logD: 2.98
Muscle tissue [12]
  Drug uptake: 1.06 % ID/g
Brain [13]
  Drug uptake: 5.03 % ID/g
Heart [14]
  Drug uptake: 2.79 % ID/g
Mus musculus [15]
  Drug uptake: 10.95 % ID/g
Brain [16]
  Drug uptake: 3.75 % ID/g
Thyroid gland [17]
  Drug uptake: 2.3 % ID/g
Spleen [18]
  Drug uptake: 6.53 % ID/g
Lung [19]
  Drug uptake: 8.7 % ID/g
Kidney [20]
  Drug uptake: 6.89 % ID/g
Blood [21]
  Drug uptake: 0.88 % ID/g
Brain [22]
  Drug uptake: 4.96 % ID/g
Lung [23]
  Drug uptake: 6.29 % ID/g
Spleen [24]
  Drug uptake: 6.68 % ID/g
Muscle tissue [25]
  Drug uptake: 1.5 % ID/g
Thyroid gland [26]
  Drug uptake: 1.4 % ID/g
Brain [27]
  Drug uptake: 2.09 % ID/g
Heart [28]
  Drug uptake: 3.98 % ID/g
